Assay results: ChEMBL document CHEMBL1926509, “Discovery of pyrazolo[1,5-a]pyridines as p110α-selective PI3 kinase inhibitors” (Bioorg Med Chem, 2012)
The source made the active and inactive calls. The calls are words filed in the database; no cut-off is given here.

How the values were obtained:
Mus musculus [1] = assay: Toxicity in human HCT116 cells xenografted Rag1 knockout mouse assessed as mortality at 20 mg/kg, ip qd for 14 days; assay type: organism-based, HCT-116; design: dose 20 mg/kg, route intraperitoneal; details: in vivo, 336 h
How it was run: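 Age-matched specific pathogen-free female Rag1-/- mice bearing subcutaneous HCT-116 tumours (5 × 10⁶ cells inoculated in PBS), n = 7 per group. Drug given ip at 20 mg/kg once daily for 14 days in 7.5% DMSO/42.5% PEG-400/20% 2-hydroxypropyl-β-cyclodextrin/30% water; controls received vehicle alone. Bodyweight recorded daily; mice culled when weight loss exceeded 20% of starting weight.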

[2] = target: Phosphatidylinositol 4,5-bisphosphate 3-kinase catalytic subunit beta isoform (Homo sapiens, UniProt P42338); assay: Inhibition of recombinant PI3K p110beta using L-alpha-phosphatidylinositol as substrate and [gamma33P]ATP after 60 mins by thin layer chromatographic technique
How it was run: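 In-house recombinant class Ia PI3K isoform (0.1 µg) with L-α-phosphatidylinositol substrate in lipid kinase buffer (Tris–HCl pH 7.4, NaCl, EDTA), 1% DMSO final. Started with ATP mix (5 mM MgCl₂, 100 µM ATP plus [γ-³³P]ATP), 1 h at room temperature, stopped with 1 M HCl. Lipids extracted in two steps, separated by TLC, read by phosphorimager. Nine inhibitor concentrations; IC50 averaged over two experiments.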

[3] = Cytotoxicity against human NZB5 cells expressing wild type p110alpha assessed as inhibition of [3H]thymidine incorporation after 5 days; assay type: functional, cell-based
How it was run: (§1)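 Early-passage lab-derived lines in α-MEM with insulin, transferrin, selenite and 5% FBS. Seeded at 1000 cells/well; drug added in 10-fold steps up to 20 µM. Incubated five days under 5% O₂/5% CO₂/90% N₂, with ³H-thymidine (0.04 µCi/well) over the last 6 h. Duplicates per dose; least-squares exponential fit; IC50 is the concentration giving 50% less incorporation.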

[4] = Cytotoxicity against human NZOV9 cells expressing p110alpha Y1021C mutant assessed as inhibition of [3H]thymidine incorporation after 5 days; assay type: functional, cell-based; how it was run: as §1
[5] = Selectivity ratio of IC50 for PI3K p110beta to IC50 for PI3K p110alpha
[6] = Selectivity ratio of IC50 for PI3K p110delta to IC50 for PI3K p110alpha
[7] = target: Phosphatidylinositol 4,5-bisphosphate 3-kinase catalytic subunit alpha isoform (Homo sapiens, UniProt P42336, E545K); assay: Inhibition of recombinant PI3K p110alpha E545K mutant using L-alpha-phosphatidylinositol as substrate and [gamma33P]ATP after 60 mins by thin layer chromatographic technique
[8] = target: Phosphatidylinositol 4,5-bisphosphate 3-kinase catalytic subunit alpha isoform (Homo sapiens, UniProt P42336, H1047R); assay: Inhibition of recombinant PI3K p110alpha H1047R mutant using L-alpha-phosphatidylinositol as substrate and [gamma33P]ATP after 60 mins by thin layer chromatographic technique
[9] = Inhibition of DNA-PK
[10] = target: Phosphatidylinositol 4,5-bisphosphate 3-kinase catalytic subunit gamma isoform (Homo sapiens, UniProt P48736); assay: Inhibition of PI3K p110gamma
How it was run: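 Recombinant PI3K isoform made in-house, mixed with phosphatidylinositol substrate and inhibitor in 1% DMSO. Lipid kinase buffer (2× stock: 40 mM Tris-HCl pH 7.4, 200 mM NaCl, 1 mM EDTA). Started with ATP/MgCl₂ (5 mM)/[γ-³³P]ATP mix, 1 h at room temperature, stopped with 1 M HCl. Lipids extracted, separated by TLC and read by phosphorimager. Nine concentrations, run twice, IC50s averaged.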

[11] = target: Serine/threonine-protein kinase mTOR (Homo sapiens, UniProt P42345); assay: Inhibition of mTOR
[12] = target: Dual specificity mitogen-activated protein kinase kinase 1 (Homo sapiens) (UniProt Q02750); assay: Inhibition of MKK1 assessed as residual activity at 1 uM
[13] = target: Dual specificity mitogen-activated protein kinase kinase 1 (Homo sapiens) (UniProt Q02750); assay: Inhibition of MKK1 assessed as residual activity at 10 uM
[14] = target: Mitogen-activated protein kinase 14 (Homo sapiens) (UniProt Q16539); assay: Inhibition of p38alpha assessed as residual activity at 1 uM
[15] = target: Mitogen-activated protein kinase 14 (Homo sapiens) (UniProt Q16539); assay: Inhibition of p38alpha assessed as residual activity at 10 uM
[16] = target: Ribosomal protein S6 kinase alpha-1 (Homo sapiens) (UniProt Q15418); assay: Inhibition of RSK1 assessed as residual activity at 1 uM
[17] = target: Ribosomal protein S6 kinase alpha-1 (Homo sapiens) (UniProt Q15418); assay: Inhibition of RSK1 assessed as residual activity at 10 uM
[18] = target: High affinity nerve growth factor receptor (Homo sapiens) (UniProt P04629); assay: Inhibition of TrkA assessed as residual activity at 1 uM
[19] = target: High affinity nerve growth factor receptor (Homo sapiens) (UniProt P04629); assay: Inhibition of TrkA assessed as residual activity at 10 uM
[20] = Inhibition of PKA assessed as residual activity at 1 uM
[21] = Inhibition of PKA assessed as residual activity at 10 uM
[22] = target: Insulin receptor (Homo sapiens) (UniProt P06213); assay: Inhibition of IR assessed as residual activity at 1 uM
[23] = target: Insulin receptor (Homo sapiens) (UniProt P06213); assay: Inhibition of IR assessed as residual activity at 10 uM
[24] = target: Misshapen-like kinase 1 (Homo sapiens) (UniProt Q8N4C8); assay: Inhibition of MINK1 assessed as residual activity at 1 uM
[25] = target: Misshapen-like kinase 1 (Homo sapiens) (UniProt Q8N4C8); assay: Inhibition of MINK1 assessed as residual activity at 10 uM
HCT-116 = assay: Antitumor activity against human HCT116 cells xenografted in Rag1 knockout mouse assessed as tumor growth inhibition at 20 mg/kg, ip qd for 14 days relative to untreated control; assay type: functional; details: HCT-116, ip, 336 h, route intraperitoneal, read-out: GI
How it was run: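 Female specific-pathogen-free Rag1−/− mice, age-matched, inoculated subcutaneously with 5×10⁶ HCT-116 cells in PBS. Dosed ip at 20 mg/kg q.d. for 14 days in 7.5% DMSO/42.5% PEG-400/20% hydroxypropyl-β-cyclodextrin/30% water; controls received vehicle only; n = 7 per group. Tumour volume measured three times weekly; 1-way ANOVA with Holm-Sidak comparison at study end.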

Mus musculus [26] = assay: Toxicity in human HCT116 cells xenografted Rag1 knockout mouse assessed as body weight loss at 20 mg/kg, ip qd measured up to day 10; assay type: organism-based, HCT-116; design: dose 20 mg/kg, route intraperitoneal; details: in vivo
How it was run: (§2)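 Female specific-pathogen-free Rag1−/− mice carrying subcutaneous HCT-116 tumours, given 20 mg/kg ip daily for 14 days in a DMSO/PEG-400/hydroxypropyl-β-cyclodextrin/water vehicle; controls received vehicle; n = 7 per group. Bodyweight recorded daily; mice culled if loss exceeded 20% of starting weight.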

Mus musculus [27] = assay: Toxicity in human HCT116 cells xenografted Rag1 knockout mouse assessed as body weight loss at 20 mg/kg, ip qd measured after 10 days relative to untreated control; assay type: organism-based, HCT-116; design: dose 20 mg/kg, route intraperitoneal; details: in vivo, 240 h; how it was run: as §2
[28] = target: T1, Phosphatidylinositol 4,5-bisphosphate 3-kinase catalytic subunit alpha isoform (Homo sapiens, UniProt P42336); details: 100 nM
[29] = target: T1, Phosphatidylinositol 4,5-bisphosphate 3-kinase catalytic subunit alpha isoform; details: 100 nM; remark: listed apart in the source

Sequence of Dual specificity mitogen-activated protein kinase kinase 1 (Homo sapiens) (Q02750 whole entry): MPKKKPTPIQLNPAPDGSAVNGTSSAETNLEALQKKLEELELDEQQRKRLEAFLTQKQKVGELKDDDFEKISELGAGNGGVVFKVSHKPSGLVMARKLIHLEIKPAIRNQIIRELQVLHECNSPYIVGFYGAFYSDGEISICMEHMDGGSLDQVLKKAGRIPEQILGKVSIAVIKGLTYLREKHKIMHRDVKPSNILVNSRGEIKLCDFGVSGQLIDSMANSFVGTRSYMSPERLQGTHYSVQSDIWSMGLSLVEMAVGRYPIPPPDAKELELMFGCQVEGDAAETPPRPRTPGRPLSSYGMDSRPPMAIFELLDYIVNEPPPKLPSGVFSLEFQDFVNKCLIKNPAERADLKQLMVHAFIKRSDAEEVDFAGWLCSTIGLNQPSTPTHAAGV
Sequence of Ribosomal protein S6 kinase alpha-1 (Homo sapiens) (Q15418 whole entry): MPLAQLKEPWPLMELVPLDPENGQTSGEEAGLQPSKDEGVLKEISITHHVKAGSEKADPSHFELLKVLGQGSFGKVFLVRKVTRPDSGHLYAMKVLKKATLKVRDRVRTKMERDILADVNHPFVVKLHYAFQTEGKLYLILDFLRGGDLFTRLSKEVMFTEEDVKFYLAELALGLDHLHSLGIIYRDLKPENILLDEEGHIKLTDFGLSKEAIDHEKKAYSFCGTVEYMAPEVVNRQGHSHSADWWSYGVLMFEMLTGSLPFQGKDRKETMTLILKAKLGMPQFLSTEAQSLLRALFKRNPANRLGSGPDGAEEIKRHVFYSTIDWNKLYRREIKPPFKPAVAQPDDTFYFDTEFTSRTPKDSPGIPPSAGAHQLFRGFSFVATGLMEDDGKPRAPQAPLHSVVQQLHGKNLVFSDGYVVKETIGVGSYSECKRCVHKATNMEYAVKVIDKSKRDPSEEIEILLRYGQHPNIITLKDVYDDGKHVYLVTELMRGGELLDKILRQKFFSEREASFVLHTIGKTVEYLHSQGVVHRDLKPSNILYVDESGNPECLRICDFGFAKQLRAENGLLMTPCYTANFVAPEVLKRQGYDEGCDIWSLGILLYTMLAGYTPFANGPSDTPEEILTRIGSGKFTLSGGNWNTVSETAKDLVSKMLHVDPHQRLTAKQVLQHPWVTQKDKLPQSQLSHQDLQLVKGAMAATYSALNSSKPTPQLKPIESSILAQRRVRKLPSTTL
Sequence of Insulin receptor (Homo sapiens) (P06213 28-758 limits assumed): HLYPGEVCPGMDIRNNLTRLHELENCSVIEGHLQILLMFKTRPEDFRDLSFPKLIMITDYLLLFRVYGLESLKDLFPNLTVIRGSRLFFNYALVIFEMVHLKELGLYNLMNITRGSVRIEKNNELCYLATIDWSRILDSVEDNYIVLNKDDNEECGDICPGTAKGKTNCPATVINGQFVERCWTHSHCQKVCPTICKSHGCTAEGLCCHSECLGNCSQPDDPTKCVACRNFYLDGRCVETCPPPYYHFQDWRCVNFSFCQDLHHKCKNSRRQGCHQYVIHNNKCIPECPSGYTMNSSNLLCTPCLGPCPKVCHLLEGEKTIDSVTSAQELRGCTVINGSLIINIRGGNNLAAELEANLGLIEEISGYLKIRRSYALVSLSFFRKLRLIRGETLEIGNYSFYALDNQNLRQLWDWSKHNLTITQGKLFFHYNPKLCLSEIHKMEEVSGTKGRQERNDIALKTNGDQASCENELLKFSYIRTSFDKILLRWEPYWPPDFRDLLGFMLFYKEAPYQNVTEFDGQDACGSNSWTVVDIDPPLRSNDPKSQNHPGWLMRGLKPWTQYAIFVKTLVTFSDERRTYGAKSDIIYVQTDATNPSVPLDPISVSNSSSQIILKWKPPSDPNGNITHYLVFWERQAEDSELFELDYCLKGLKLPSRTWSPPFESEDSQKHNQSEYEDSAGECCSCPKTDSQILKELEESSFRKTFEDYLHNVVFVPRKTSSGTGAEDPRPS
Sequence of Insulin receptor (Homo sapiens) (P06213 763-1382 limits assumed): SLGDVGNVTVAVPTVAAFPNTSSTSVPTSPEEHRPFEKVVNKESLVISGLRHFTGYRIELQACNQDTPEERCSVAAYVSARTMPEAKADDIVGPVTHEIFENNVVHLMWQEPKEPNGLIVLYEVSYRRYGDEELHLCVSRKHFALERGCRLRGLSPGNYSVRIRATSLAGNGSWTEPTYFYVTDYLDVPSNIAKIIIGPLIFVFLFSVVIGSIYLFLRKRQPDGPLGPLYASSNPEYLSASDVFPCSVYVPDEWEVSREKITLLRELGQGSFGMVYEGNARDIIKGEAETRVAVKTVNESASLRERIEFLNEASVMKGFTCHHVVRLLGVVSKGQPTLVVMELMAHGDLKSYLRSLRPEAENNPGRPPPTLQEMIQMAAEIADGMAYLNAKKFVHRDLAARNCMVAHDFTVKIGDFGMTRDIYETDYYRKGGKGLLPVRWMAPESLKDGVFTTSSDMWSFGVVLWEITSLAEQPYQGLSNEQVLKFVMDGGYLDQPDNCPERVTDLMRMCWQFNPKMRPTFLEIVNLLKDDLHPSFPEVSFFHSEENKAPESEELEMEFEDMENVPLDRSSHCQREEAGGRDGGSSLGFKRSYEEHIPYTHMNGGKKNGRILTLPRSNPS
Sequence of High affinity nerve growth factor receptor (Homo sapiens) (P04629 33-796 limits assumed): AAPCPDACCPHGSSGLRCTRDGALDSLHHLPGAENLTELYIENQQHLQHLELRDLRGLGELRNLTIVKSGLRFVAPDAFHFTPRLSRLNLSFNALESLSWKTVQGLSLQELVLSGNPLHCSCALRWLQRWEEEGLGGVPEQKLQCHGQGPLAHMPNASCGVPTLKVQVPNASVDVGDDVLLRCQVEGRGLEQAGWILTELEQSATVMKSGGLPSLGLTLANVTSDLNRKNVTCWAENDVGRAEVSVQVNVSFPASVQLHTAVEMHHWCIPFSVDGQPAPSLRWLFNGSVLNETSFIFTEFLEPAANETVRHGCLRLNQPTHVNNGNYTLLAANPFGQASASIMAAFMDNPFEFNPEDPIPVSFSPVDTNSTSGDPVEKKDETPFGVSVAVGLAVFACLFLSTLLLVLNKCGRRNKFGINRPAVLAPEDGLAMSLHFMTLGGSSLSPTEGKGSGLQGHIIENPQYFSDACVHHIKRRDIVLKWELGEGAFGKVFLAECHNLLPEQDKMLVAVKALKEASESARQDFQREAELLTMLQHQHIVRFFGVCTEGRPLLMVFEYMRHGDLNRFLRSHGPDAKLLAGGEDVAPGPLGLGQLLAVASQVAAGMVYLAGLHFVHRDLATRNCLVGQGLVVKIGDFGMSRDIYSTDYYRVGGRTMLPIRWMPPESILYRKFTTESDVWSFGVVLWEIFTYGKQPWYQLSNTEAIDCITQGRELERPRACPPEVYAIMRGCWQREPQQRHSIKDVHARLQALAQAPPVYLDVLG
Sequence of Misshapen-like kinase 1 (Homo sapiens) (Q8N4C8 whole entry, looked up): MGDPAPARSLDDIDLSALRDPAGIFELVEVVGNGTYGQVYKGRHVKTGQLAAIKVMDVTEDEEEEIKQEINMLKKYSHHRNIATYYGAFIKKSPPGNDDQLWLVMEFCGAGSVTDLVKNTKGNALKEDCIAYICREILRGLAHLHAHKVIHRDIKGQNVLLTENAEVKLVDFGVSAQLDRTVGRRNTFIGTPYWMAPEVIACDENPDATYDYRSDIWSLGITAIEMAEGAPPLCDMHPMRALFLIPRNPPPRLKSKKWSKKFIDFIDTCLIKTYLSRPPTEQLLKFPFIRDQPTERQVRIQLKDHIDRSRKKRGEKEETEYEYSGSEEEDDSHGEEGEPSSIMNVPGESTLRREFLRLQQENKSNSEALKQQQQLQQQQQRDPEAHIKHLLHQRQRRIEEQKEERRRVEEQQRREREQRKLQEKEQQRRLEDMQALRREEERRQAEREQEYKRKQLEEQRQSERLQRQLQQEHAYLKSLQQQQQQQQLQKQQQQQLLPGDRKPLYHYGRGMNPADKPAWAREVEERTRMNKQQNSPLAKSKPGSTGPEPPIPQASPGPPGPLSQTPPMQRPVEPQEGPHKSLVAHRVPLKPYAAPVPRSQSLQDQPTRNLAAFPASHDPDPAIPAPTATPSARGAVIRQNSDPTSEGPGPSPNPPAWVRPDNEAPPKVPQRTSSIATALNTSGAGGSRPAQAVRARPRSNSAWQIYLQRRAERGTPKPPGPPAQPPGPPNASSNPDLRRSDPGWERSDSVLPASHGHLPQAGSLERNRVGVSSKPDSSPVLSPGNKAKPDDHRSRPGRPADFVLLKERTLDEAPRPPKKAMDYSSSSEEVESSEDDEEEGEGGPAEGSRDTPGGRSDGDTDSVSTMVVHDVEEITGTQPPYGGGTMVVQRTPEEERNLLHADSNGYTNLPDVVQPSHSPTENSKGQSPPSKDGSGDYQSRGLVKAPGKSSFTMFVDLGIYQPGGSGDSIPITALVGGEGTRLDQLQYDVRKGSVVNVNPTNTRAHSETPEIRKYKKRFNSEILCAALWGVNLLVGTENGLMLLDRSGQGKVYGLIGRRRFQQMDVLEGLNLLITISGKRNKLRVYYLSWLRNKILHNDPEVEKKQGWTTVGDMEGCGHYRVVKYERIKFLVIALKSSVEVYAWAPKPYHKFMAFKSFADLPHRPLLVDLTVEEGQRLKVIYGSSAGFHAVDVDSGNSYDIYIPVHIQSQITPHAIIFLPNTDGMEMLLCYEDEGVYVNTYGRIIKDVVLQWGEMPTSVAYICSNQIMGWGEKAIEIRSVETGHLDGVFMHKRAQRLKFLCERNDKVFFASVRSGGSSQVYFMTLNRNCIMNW
Sequence of Mitogen-activated protein kinase 14 (Homo sapiens) (Q16539 whole entry): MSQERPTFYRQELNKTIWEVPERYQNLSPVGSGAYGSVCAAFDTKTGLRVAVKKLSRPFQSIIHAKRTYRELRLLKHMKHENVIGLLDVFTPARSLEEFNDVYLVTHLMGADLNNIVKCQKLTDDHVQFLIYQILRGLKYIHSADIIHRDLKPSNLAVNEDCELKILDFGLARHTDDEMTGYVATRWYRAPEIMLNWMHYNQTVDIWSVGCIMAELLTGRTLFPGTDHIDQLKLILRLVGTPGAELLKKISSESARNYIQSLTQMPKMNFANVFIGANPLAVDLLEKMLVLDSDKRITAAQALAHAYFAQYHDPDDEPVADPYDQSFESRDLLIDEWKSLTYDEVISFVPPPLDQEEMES

Question: With `Cc1ccc([N+](=O)[O-])cc1S(=O)(=O)N(C)/N=C/c1cnn2ccc(C#N)cc12` as the molecule, how does the Activity (Mus musculus [1]) read?
Answer: The Activity was “Non-toxic”.

Question: What about the IC50 [2] of the same molecule?
Answer: Its IC50 is 46 nM.

Question: And the IC50 [3]?
Answer: The IC50 was 60 nM.

Question: And the IC50 [4]?
Answer: Its IC50 is 1400 nM.

Question: And the Ratio IC50 [5]?
Answer: The Ratio IC50 was 50.

Question: And the Ratio IC50 [6]?
Answer: Its Ratio IC50 is 50.

Question: What about the IC50 [7] of the same molecule?
Answer: The IC50 was 0.7 nM.

Question: What about the IC50 [8] of the same molecule?
Answer: The IC50 was 0.5 nM.

Question: And the IC50 [9]?
Answer: Its IC50 is 1.1 nM.

Question: What about the IC50 [10] of the same molecule?
Answer: Its IC50 is 14 nM.

Question: And the IC50 [11]?
Answer: The IC50 was 300 nM.

Question: And the Activity [12]?
Answer: Its Activity is 10%.

Question: What about the Activity [13] of the same molecule?
Answer: Its Activity is 8%.

Question: What about the Activity [14] of the same molecule?
Answer: The Activity was 18%.

Question: And the Activity [15]?
Answer: The Activity was 9%.

Question: And the Activity [16]?
Answer: The Activity was 4%.

Question: And the Activity [17]?
Answer: Its Activity is 2%.

Question: And the Activity [18]?
Answer: The Activity was 19%.

Question: And the Activity [19]?
Answer: The Activity was 13%.

Question: And the Activity [20]?
Answer: The Activity was 1%.

Question: What about the Activity [21] of the same molecule?
Answer: Its Activity is 1%.

Question: What about the Activity [22] of the same molecule?
Answer: The Activity was 55%.

Question: What about the Activity [23] of the same molecule?
Answer: Its Activity is 42%.

Question: What about the Activity [24] of the same molecule?
Answer: Its Activity is 5%.

Question: What about the Activity [25] of the same molecule?
Answer: The Activity was 2%.

Question: And the inhibition in vivo at 20 mg/kg (HCT-116)?
Answer: The inhibition in vivo at 20 mg/kg was 39.1%.

Question: What about the Activity (Mus musculus [26]) of the same molecule?
Answer: Its Activity is “Non-toxic”.

Question: What about the Activity (Mus musculus [27]) of the same molecule?
Answer: Its Activity is 15%.

Question: What about the inhibition [28] of the same molecule?
Answer: The inhibition was “inactive”.

Question: What about the inhibition [29] of the same molecule?
Answer: Its inhibition is “inactive”.
